Data on 63 molecules can be found in PubChem BioAssay AID561 (The Scripps Research Institute Molecular Screening Center, 2006).

Out of some 65,000 compounds screened, about 280 (0.43%) were called active. This excerpt belongs to a sample that is enriched for actives. Unmarked numbers belong to inactive results.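 How the source made its calls: active means inhibition above the mean of all tested compounds plus 3 SD (cut at about 52% in these data); inactive means the rest.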

Nuclear receptor ROR-alpha (Homo sapiens), sequence (P35398 whole entry, looked up, the tested form may be a part): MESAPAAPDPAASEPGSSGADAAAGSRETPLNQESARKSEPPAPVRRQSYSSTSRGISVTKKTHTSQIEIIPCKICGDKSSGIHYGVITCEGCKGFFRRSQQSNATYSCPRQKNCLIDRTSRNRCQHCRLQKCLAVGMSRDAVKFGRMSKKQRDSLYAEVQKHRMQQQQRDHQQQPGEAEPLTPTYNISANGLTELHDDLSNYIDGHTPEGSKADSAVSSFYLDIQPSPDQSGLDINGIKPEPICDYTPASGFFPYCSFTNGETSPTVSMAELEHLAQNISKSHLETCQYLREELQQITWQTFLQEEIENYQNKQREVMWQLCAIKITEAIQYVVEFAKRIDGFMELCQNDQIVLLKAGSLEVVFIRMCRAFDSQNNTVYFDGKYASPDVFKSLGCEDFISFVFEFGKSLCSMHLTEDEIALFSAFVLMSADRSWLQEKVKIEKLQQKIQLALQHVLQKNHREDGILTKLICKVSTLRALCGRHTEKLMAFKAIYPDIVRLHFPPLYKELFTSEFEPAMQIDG

The assay deals with Nuclear receptor ROR-alpha (Homo sapiens) (UniProt P35398). Kind of assay: inhibitors of orphan receptor RORA, primary screen, cell-based, luminescence (AID 561). The conditions noted are these: CHO-K1 Gal4-RORA LBD luciferase reporter, at 10 µM, stronger effect = higher value. Put shortly:
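Test system – CHO-K1 Gal4-RORA LBD luciferase reporter cells · Schedule – 20 h at 37 °C · Signal – luminescence from basal luciferase reporter expression · Measure – percent inhibition of basal reporter luminescence, control-normalized · Control set – -RORA mock-transfected DMSO wells 100%, +RORA DMSO wells 0%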
On the technique in general: A reporter such as luciferase makes a cellular process visible.
For orientation: inhibition means the drop in the measured response relative to a control, in per cent. On to `Cc1cccc(NC(=O)c2ccc3ccccc3n2)n1`, for which the inhibition was -83%.
With `CSc1cccc(NC(=O)C2CCCN2S(=O)(=O)c2ccc3c(c2)CCC(=O)N3)c1` (stereo not drawn), the inhibition was -14%.
For the molecule `O=C(Nc1ccon1)c1cccc(Cl)c1`, the inhibition is 2.2%.
In the case of `O=C(Nc1ccc(Cl)cn1)c1cnn2cccnc12`, the inhibition is -62%.
Under `CCOC(=O)/C=c1\s/c(=C\c2ccccc2OC)c(=O)n1CC(=O)N1CCOCC1` stands 3.7%; under `CCOc1ccc(Nc2oc(Cc3ccccc3)nc2C#N)cc1`, -25.7%.
The value for `COc1ccc(OC)c(CN2C(=O)CCC2(C)C(=O)NC2CCCCCC2)c1` (stereo not drawn) was 5.2%; that for `CCn1c(=N)c(S(=O)(=O)c2ccc(F)cc2)cc2c(=O)n3ccccc3nc21` was 13.5%; that for `COC(=O)c1ccc(NC(=O)c2ccco2)cc1` was -77.4%.
Under `Cc1ccc(NC(=O)c2nc[nH]c2C(=O)N2CCCCC2)c(C(=O)c2ccccc2)c1` stands 24.7%; under `COc1cccc(C2/C(=C(/O)c3ccncc3)C(=O)C(=O)N2CCCN(C)C)c1` (stereo not drawn), 17%.
Turning to `CC(=O)c1ccc(NC(=O)N[C@@H](Cc2ccccc2)C(=O)O)cc1`, the inhibition was 16.7%.
Under `CCCN(CCC)CCNC(=O)c1cc2c(C)nc3ccccc3c2o1` stands -1.5%.
Turning to `Fc1ccc2[nH]c3c(N4CCSCC4)ncnc3c2c1`, the inhibition is 80.8% (active).
For `COc1cc(C(=O)Nc2oc(-c3ccccc3)c(-c3ccccc3)c2C#N)cc(OC)c1OC`, the inhibition was -14.1%.
The value for `COC(=O)c1sc(NC(=O)c2csc3c2CCCC3)nc1C` was -33.7%; that for `O=C(CNC(=O)c1ccco1)OCC(=O)c1ccccc1` was 10.7%; that for `Cc1ccc(S(=O)(=O)Nc2ccc3ncccc3c2)cc1` was 56.7% (active).
The value for `COc1ccc(-n2c(SC)nc(O)cc2=O)cc1` was 8.5%.
In the case of `COc1ccc(-c2nc(-c3ccccc3)no2)c(OC)c1`, the inhibition is 78.4% (active).
Take `CCOC(=O)c1nc(-c2ccc3c(c2)OCO3)[nH]c1C`: the inhibition is -66.7%.
Turning to `Cc1ccc(Cn2nnc3c(=O)n(CC(=O)N4CCCCC4)cnc32)cc1`, the inhibition was 19.7%.
Under `COC(=O)Nc1ncc(CN2C(=O)c3ccccc3C2=O)s1` stands 19.5%.
In the case of `Cc1ccc(-n2ncc3c2ncn2nc(-c4ccco4)nc32)c(C)c1`, the inhibition is -10.8%.
For the molecule `Cn1c(SCC(=O)Nc2cccc(O)c2)nnc1-c1ccc(S(=O)(=O)N2CCOCC2)cc1`, the inhibition was -31.5%.
For the molecule `COc1ccc(C(=O)CSc2nnc(COc3ccccc3)n2Cc2ccco2)cc1`, the inhibition is -7.7%.
Regarding `Cc1oc2nc(SCC(=O)NCc3cccnc3)nc(N)c2c1C`, the inhibition is 72.8% (active).
On to `CC1CN(c2cc(=O)n(-c3cccc(Br)c3)c(=O)[nH]2)CC(C)O1` (stereo not drawn), for which the inhibition is 29.5%.
With `O=C(NCc1ccc2c(c1)OCO2)c1ccc2c(c1)C(=O)N(CC1CCCO1)C2=O` (stereo not drawn), the inhibition is 4.9%.
Consider `COc1ccc(NC(=O)c2cccc(NC(=O)c3ccco3)c2)c(OC)c1`, for which the inhibition was -19%.
For `O=C(NCc1ccccc1)C1C(=O)N(Cc2ccccc2)C(=O)C1C1(O)CCCC1` (stereo not drawn), the inhibition was 13%.
The value for `CC(C)CCNc1nc(N2CCCC2)c2c(c1C#N)CCN(C)C2` was -5.2%; that for `Fc1ccc2[nH]c3c(N4CCN(Cc5ccc6c(c5)OCO6)CC4)ncnc3c2c1` was 86.3% (active).
Under `O=C(CC1OC(=O)c2ccccc21)NC1CCCCC1` (stereo not drawn) stands 7.6%.
Under `CCNS(=O)(=O)c1ccc(NC(=O)Nc2cccc(OC)c2)cc1` stands 10%; under `CCNC(=O)CCc1nc(-c2ccc(C(C)(C)C)cc2)no1`, 88.3% (active); under `CCOc1cccc(-c2nn3c(-c4ccccn4)nnc3s2)c1`, -0.6%.
For the molecule `CN1CCCC(OC(=O)COc2ccc(Br)cc2)C1` (stereo not drawn), the inhibition is -27%.
As for `Cc1ccnc(N2CCCC(C(=O)Nc3cc(F)ccc3C)C2)n1` (stereo not drawn), the inhibition is 5.7%.
Under `CN(C)/C=C/c1c(C#N)c(=O)ncn1Cc1ccccc1` stands 15.5%; under `O=C1c2ccccc2C(=O)N1c1ccccc1S(=O)C(F)(F)F` (stereo not drawn), -6.1%; under `CN(c1ccccc1)c1ccc(/C=c2\s/c(=C(/C#N)C(=O)C(C)(C)C)n(Cc3ccco3)c2=O)cc1`, 11.3%.
On to `O=C(CCSc1ccccc1)NCCSc1ccccn1`, for which the inhibition is -13.3%.
`CC(=O)Nc1cccc(-c2cnc3ccccc3n2)c1`: the inhibition was -72.9%.
Regarding `COc1ccc(Cl)cc1S(=O)(=O)Nc1cccc(C(=O)O)c1`, the inhibition is 2.9%.
Take `Cc1ccccc1CSc1nnc(-c2cccnc2)n1N`: the inhibition is 7.1%.
Under `CCCCc1nc2ccccc2c(NC(=O)CN2CCN(C)CC2)c1CCC` stands -1.9%.
As to `O=C(C1CCC1)N1CCc2cc(S(=O)(=O)NCc3cccnc3)ccc21`, the inhibition is -16.5%.
With `O=c1c2ccccc2oc2nc(C3CCCCC3)n(Cc3ccco3)c(=O)c12`, the inhibition was 2.7%.
Regarding `COc1ccccc1C1/C(=C(/O)c2ccc(C)cc2)C(=O)C(=O)N1Cc1ccco1` (stereo not drawn), the inhibition is -17.5%.
The value for `CCCOc1ccccc1C(=O)NCCCC(=O)O` was 16.7%; that for `Cn1nnc2cc(C(=O)NCCC3=CCCCC3)ccc21` was -18%; that for `Cc1cc2nc(-c3ccc(NC(=O)c4cccnc4)cc3)oc2cc1C` was -71.6%.
The value for `CC(=O)Nc1ccc(-c2nn3c(C)nnc3s2)cc1C` was 10.7%.
The value for `COc1cc(-n2c(C)nc3cc(C(=O)NCc4ccco4)ccc32)cc(OC)c1OC` was -5.4%.
In the case of `c1ccc(Nc2nc(-c3ccncc3)cs2)nc1`, the inhibition was -50.9%.
The value for `O=C(O)CCC(=O)NCc1ccc2[nH]c3c(c2c1)CCCC3` was 11.8%; that for `O=C(O)C1OC(C(=O)O)C2C1C(F)(F)C2(F)F` (stereo not drawn) was 1.7%.
For `c1coc(CNc2ncnc3ccccc23)c1`, the inhibition was 66.3% (active).
Turning to `CCS(=O)(=O)N1CCCC(C(=O)NCCCN(C)Cc2ccccc2)C1` (stereo not drawn), the inhibition is -3.1%.
Under `CC(=O)c1cnc(Nc2nc(C)c3cc(C)ccc3n2)nc1C` stands 26.5%.
As to `O=C(Nc1cccc(Cl)c1)OCc1ccccn1`, the inhibition was -69.9%.
Under `Clc1ccc(C2CC(c3cccs3)n3ncnc3N2)cc1Cl` (stereo not drawn) stands -4.7%.
